# Reference: ChEMBL document CHEMBL3351599, “Extending the N-linked aminopiperidine class to the mycobacterial gyrase domain: pharmacophore mapping from known antibacterial leads” (Eur J Med Chem, 2014)
# Key:
# [1] = Selectivity index, ratio of CC50 for mouse RAW264.7 cells to MIC for Mycobacterium tuberculosis H37Rv; format: toxicity; conditions: read-out: Selectivity Index
# Summary of the method: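 Ratio of CC50 to MABA MIC against H37Rv. […] MTT was added 4 h before the end, formazan was dissolved in DMSO and absorbance read at 560 nm. Each concentration was run in triplicate.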
# [2] = (§1) Inhibition of Mycobacterium tuberculosis GyrA/GyrB using relaxed pBR322 as substrate after 30 mins by DNA supercoiling assay
# [3] = tested on: Mycobacterium tuberculosis; assay: as §1
# [4] = tested on: Mycobacterium tuberculosis; assay: Inhibition of Mycobacterium tuberculosis GyrA/GyrB using relaxed pBR322 as substrate at 0.97 uM after 30 mins by DNA supercoiling assay
# Summary of the method: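 Gyrase supercoiling reaction: GyrA/GyrB heterotetramer (1 U), relaxed pBR322, 1 mM ATP, HEPES-KOH pH 7.9 buffer, 30 min at 37 °C. Compounds were tested in a series of 250, 62.5, 15.6, 3.9 and 0.97. Products were resolved on 1% agarose with ethidium staining, and inhibition was quantified relative to control.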
# [5] = tested on: Mycobacterium tuberculosis; assay: Antimycobacterial activity against Mycobacterium tuberculosis H37Rv after 7 days by microplate alamar blue assay; format: functional; conditions: 168 h
# Summary of the method: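 M. tuberculosis H37Rv inoculum taken from fresh LJ medium, resuspended in 7H9-S (7H9 broth, 0.1% casitone, 0.5% glycerol, OADC), adjusted to McFarland No. 1 and diluted 1:20. Two-fold serial dilutions were tested over a range of 25 to 0.78. Plates were incubated 7 days at 37 °C, then alamar blue was added and incubated overnight. Blue-to-pink colour change read as growth; MIC determined.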
# [6] = Cytotoxicity against mouse RAW264.7 cells at 100 uM after 48 hrs by MTT assay; format: cell-based; conditions: read-out: INH
# Summary of the method: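 Cells seeded at 5 × 10⁵ per well with test compound at a range of concentrations. Incubated 48 h at 37 °C under 5% CO₂/[…]. MTT reagent (10 mg mL⁻¹ stock) added about 4 h before the end. Plate centrifuged, supernatant removed and formazan dissolved in DMSO. Absorbance read at 560 nm against a blank. Triplicate wells per concentration.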
Structure (SMILES),selectivity ratio [1],IC50 [2] [µM],inhibition [3],inhibition [4] [%],MIC [5] [µM],"cytotoxicity at 48 h, 100 µM [6] [%]"
COc1cnc2ccc(=O)n(CCN3CCC(NC(=O)Nc4ccc(F)cc4)CC3)c2c1,> 161,0.078,Dose-dependent effect,> 82,0.62,31.5
CC(=O)c1ccc(NC(=S)NC2CCN(CCn3c(=O)ccc4ncc(F)cc43)CC2)cc1,> 4.71,11.3,,> 64,21.2,36.5
